Data: publication PMC8336959 (Science Advances, 2021)
Square brackets hold non-standard residues; d marks the D form. Ends that are not written are not given here. pY = N[C@@H](Cc1ccc(OP(=O)(O)O)cc1)C(=O)O

Columns and labels:
[1] = Sulforhodamine B assay of olaparib-induced cytotoxicity, GRB2-KO cells; assay type: cell-based, human; conditions: human, GRB2-KO HeLa cells
GRB2-KO HeLa cells [2] = experiment: as above; assay type: cell-based, human; conditions: Sulforhodamine B assay, ratio of IC50 WT vs GRB2-KO
[3] = Sulforhodamine B assay of olaparib-induced cytotoxicity, control cells; assay type: cell-based; conditions: human, control (WT) HeLa cells
Procedure, shortened: (§1)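 HeLa cells kept in RPMI 1640 with 10% FBS at 10% CO2. Knockout made by CRISPR-Cas9 gRNA delivered by lentivirus, with puromycin or blasticidin selection; clones checked by Western blot and pooled. Stable reconstitution with wild-type or K109R Strep-tagged GRB2. Cytotoxicity of PARP inhibitor read by sulforhodamine B staining. IC50 taken from the concentration–response data.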

[4] = Sulforhodamine B assay of olaparib-induced cytotoxicity, KO + K109R cells; assay type: cell-based; conditions: human, GRB2-KO HeLa cells reconstituted with K109R mutant GRB2
Procedure, shortened: as §1

GRB2-KO HeLa cells [5] = experiment: Annexin V/PI staining assay, GRB2-KO cells; assay type: cell-based, human; conditions: FACS, 50 μM olaparib for 72 hours, triplicate
Procedure, shortened: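 HeLa cells (GRB2-knockout and comparison lines) grown in RPMI 1640 with 10% FBS at 10% CO2. Cells treated 72 h with DMSO or 50 μM PARP inhibitor, then trypsinized, washed and resuspended in annexin-binding buffer. Labelled with annexin V–Alexa Fluor 647 plus PI for 15 min at room temperature in the dark. Annexin V- and PI-positive fractions scored by flow cytometry against the DMSO control. Triplicate.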

[6] = Sulforhodamine B assay of olaparib-induced cytotoxicity, KO + GRB2 cells; assay type: cell-based; conditions: human, GRB2-KO HeLa cells reconstituted with WT GRB2
Procedure, shortened: as §1

[7] = test system: GRB2-KO HeLa cells reconstituted with ^K109RGRB2; experiment: Annexin V/PI staining assay, KO + K109R cells; assay type: cell-based, human; conditions: FACS, 50 μM olaparib for 72 hours, compared with GRB2-KO
control (WT) HeLa cells = experiment: Annexin V/PI staining assay, control cells; assay type: cell-based, human; conditions: FACS, 50 μM olaparib for 72 hours, triplicate
GRB2-SH2 domain = GRB2-SH2 domain (Homo sapiens, UniProt P62993); experiment: MST binding of synthetic peptides to Atto488-labeled GRB2-SH2 domain; conditions: synthetic peptide
Sequence of GRB2-SH2 domain (P62993 60-152 limits assumed): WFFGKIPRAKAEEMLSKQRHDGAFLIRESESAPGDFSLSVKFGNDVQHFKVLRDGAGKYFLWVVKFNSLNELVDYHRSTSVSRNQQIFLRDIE

[8] = test system: human MRE11 (residues 1 to 411); experiment: MST binding of Atto488-labeled GRB2; conditions: bacterially expressed purified proteins

For `O=C(c1cc(Cc2n[nH]c(=O)c3ccccc23)ccc1F)N1CCN(C(=O)C2CC2)CC1` [olaparib], the IC50 [1] was 18 ± 2.9 µM, the “sensitivity of GRB2-KO cells relative to WT control cells” value (GRB2-KO HeLa cells [2]) was “seven” and the IC50 [3] was 124 ± 41 µM. The IC50 [4] was 20 ± 3 µM, the “olaparib-induced apoptosis, share of cells” value (GRB2-KO HeLa cells [5]) was 60% and the IC50 [6] was 164 ± 47 µM. The “olaparib-induced apoptosis, in words” value [7] was “failed to rescue the phenotype” and the “olaparib-induced apoptosis, share of cells” value (control (WT) HeLa cells) was 20%.

In the case of PSGGKKATQA(pS)QEY [pS139 H2AX], the “binding to GRB2-SH2 domain in words” value (GRB2-SH2 domain) is reported as “failed to produce a binding isotherm”.

For PSGGKKATQASQE(pY) [pY142 H2AX], the “binding to GRB2-SH2 domain in words” value (GRB2-SH2 domain) was “failed to produce a binding isotherm”.

In the case of PWVN[pY]QDGNLN [WVNpYQDGNLN], the “binding to GRB2-SH2 domain in words” value (GRB2-SH2 domain) is reported as “limited impact”.

For “^K109RGRB2: GRB2 lysine-109-to-arginine mutant, MRE11 nonbinding, generated by site-directed mutagenesis”, the “MRE11 binding in words” value [8] was “no binding”.
